Laboratory results published in publication PMC6614152 (Clinical Pharmacokinetics, 2019).
Where “and” joins values, the source holds several entries; their conditions need not be identical. Equal entries are not always repeated. Entries after “also recorded” stand apart in the source; their conditions may differ. Where two headings read alike, the source gives them in different places.

Columns and labels:
JAK1 = conditions: in vitro cellular assays; cited from earlier work
[1] = assay type: in vivo, humans
[2] = cited from earlier work
CYP2D6 = conditions: in vitro data; cited from earlier work
[3] = Population pharmacokinetic analysis; assay type: in vivo, humans
Outline: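 Nonlinear mixed-effects model (FOCEI) fitted to 29,372 plasma concentrations from 4170 healthy and RA subjects across 12 studies (IR 1–48 mg, ER 7.5–30 mg), quantified by LC-MS/MS. Two-compartment structure: IR first-order absorption with lag time, ER mixed zero/first-order absorption with lag time, linear elimination; combined additive/proportional residual error. Below-LLOQ values were set to LLOQ/2, with later post-dose ones censored. Co-medications were time-varying covariates. Checked by VPC (400 replicates) and ER pcVPC.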

[4] = cited from earlier work; remark: listed apart in the source
moderate to severe RA = conditions: monotherapy or in combination with csDMARDs; cited from earlier work
CYP3A = conditions: strong CYP3A inhibitor ketoconazole; cited from earlier work
[5] = RA subjects with bodyweight < 60 kg, steady state, simulated
[6] = RA subjects with bodyweight > 100 kg, steady state, simulated
[7] = final model, population estimate (%RSE), outliers excluded
[8] = healthy subjects, ER formulation, population estimate

Compound: CC[C@@H]1CN(C(=O)NCC(F)(F)F)C[C@@H]1c1cnc2cnc3[nH]ccc3n12 [upadacitinib, Upadacitinib]
- selectivity for JAK1 over JAK2 (JAK1): approximately 60 fold
- selectivity for JAK1 over JAK3 (JAK1): more than 100 fold
- AUC higher relative to subjects with a bodyweight of 60-100 kg [1, 5]: 5%
- Cmax higher compared with subjects with a bodyweight of 60-100 kg [1, 5]: 18%
- AUC lower relative to subjects with a bodyweight of 60-100 kg [1, 6]: 5%
- Cmax lower compared with subjects with a bodyweight of 60-100 kg [1, 6]: 18%
- AUC higher compared with RA subjects with normal renal function ([1]; RA subjects with moderate renal impairment (CrCl 30 to < 60 mL/min)): 26%
- effect of CYP2D6 metabolic phenotype on apparent oral clearance [2]: no effect
- typical oral clearance in RA patients lower compared with healthy subjects [2]: 24%
- contribution of CYP2D6 to upadacitinib metabolism (CYP2D6): potential minor contribution
- time-dependent change in upadacitinib clearance with continued treatment ([3]; CWRES versus time): no time-dependent change
- dose proportionality of bioavailability ([3]; ER dose range of 7.5-30 mg): dose-proportional
- effect of pH-modifying medications on upadacitinib absorption from the ER formulation ([3]; ER formulation): no effect
- Bioavailability of the extended-release formulation relative to the immediate-release formulation [3, 7]: 76.2% and 76%
- ISV on CL/F in phase I [3, 7]: 21%
- ISV on CL/F in phase II/III [3, 7]: 37%
- ISV on Vc/F in phase I [3, 7]: 24%
- ISV on Vc/F in phase II/III [3, 7]: 53%
- apparent oral clearance [3, 8]: 53.7 L/h
- steady-state volume of distribution (sum of the central and peripheral volume of distribution) [3, 8]: 294 L
- correlation of baseline hsCRP with upadacitinib clearance ([3]; in vivo): not correlated
- effect of methotrexate on upadacitinib pharmacokinetics ([3]; in vivo): not affect
- effect of pH-modifying agents on upadacitinib pharmacokinetics ([3]; in vivo): not affect
- effects of bodyweight and mild or moderate renal impairment on upadacitinib exposures ([3]; in vivo): statistically significant but non-clinically relevant effects; also recorded: Bodyweight and mild or moderate renal impairment had statistically significant but non-clinically relevant effects on upadacitinib exposures
- higher estimated upadacitinib AUC in RA subjects compared with healthy subjects ([3]; in vivo): 33%
- lower upadacitinib clearance in RA subjects compared with healthy subjects ([3]; in vivo): 25%
- functional half-life ([4]; IR formulation): 3 to 4 h
- time at which peak plasma concentrations (Cmax) were reached ([4]; after ER dosing): 2 to 4 h
- time at which peak plasma concentrations (Cmax) were reached ([4]; after IR dosing): 1 to 2 h
- Cmax and Cmin of ER 15 and 30 mg once daily versus IR 6 mg and 12 mg twice daily [4]: comparable
- daily AUC of ER 15 and 30 mg once daily versus IR 6 mg and 12 mg twice daily [4]: equivalent
- terminal half-life ([4]; following administration of the IR or ER formulations): 6 to 16 h
- upadacitinib dose eliminated unchanged in urine (renal pathway) ([4]; phase I study): Approximately 20%
- linearity of pharmacokinetics ([4]; range of doses evaluated in phase I and II studies): linear pharmacokinetics
- clinical signs and symptoms in subjects with moderate to severe RA compared with placebo or active comparators (moderate to severe RA): rapid and significant improvements; also recorded: significantly improved
- increase in upadacitinib exposures with ketoconazole (CYP3A): approximately 75%
